Screens (PubChem BioAssay)
hERG rescue = compounds protecting human hERG from proarrhythmic drug block; CHO-hERG, FluxOR thallium flux, dofetilide IC70 present; 310,000 tested, 0.51% active; Q12809; AID 1511; activation (rescue from dofetilide block), less the hit threshold, % at 10 µM;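 active means activation above the mean of controls blocked by dofetilide plus 5 SD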;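 further: thallium influx through hERG after potassium depolarization seen as dye fluorescence rise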
Cl transport mod = modulators of human KCC2 chloride dependent transport. Q9H2X9. KCC2 cells, thallium flux FluoZin-2 fluorescence. B-score of Tl+ flux slope (higher = more flux/activation; lower = inhibition) at 10 µM. 190,000 tested, 2.2% active;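 active means thallium flux slope and its plate-corrected score both differing from the plate sample mean at a set confidence after two filtering rounds, in either direction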;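 further: slope of fluorescence scaled to starting intensity during 10 to 20 s after thallium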
KCNK9 inh = human KCNK9 channel inhibition; B-score at 10 µM; AID 488922; 310,000 tested, 1.2% active; HEK293 KCNK9, FluxOR thallium flux fluorescence; hits give low values; Q9NPC2;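 active means ratio B-score over 3 SD below the library mean, with starting fluorescence within 5 SD of its mean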;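 further: negative B-score means less thallium flux so channel inhibition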
Target sequence (Q9NPC2 whole entry, looked up): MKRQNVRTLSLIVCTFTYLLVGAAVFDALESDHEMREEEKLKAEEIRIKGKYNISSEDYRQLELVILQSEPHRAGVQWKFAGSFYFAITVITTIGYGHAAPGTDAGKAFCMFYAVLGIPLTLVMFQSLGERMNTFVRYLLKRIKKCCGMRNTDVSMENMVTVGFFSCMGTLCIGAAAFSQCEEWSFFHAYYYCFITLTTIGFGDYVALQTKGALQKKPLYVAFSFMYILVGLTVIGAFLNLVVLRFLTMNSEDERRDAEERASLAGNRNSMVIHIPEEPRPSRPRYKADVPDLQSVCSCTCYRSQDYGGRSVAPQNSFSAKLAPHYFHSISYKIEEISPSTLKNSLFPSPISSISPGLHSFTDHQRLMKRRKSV
KCNQ1 act = potentiates or activates the human KCNQ1 potassium channel. AID 2648. 310,000 tested, 0.35% active. CHO-K1 KCNQ1, thallium flux FluxOR fluorescence; hits give high values. P51787. B-score at 10 µM;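 active means fluorescence ratio B-score, a plate-corrected score, at least three library SD, with initial intensity B-score within 5 SD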
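Assay system: CHO-K1 cells stably expressing KCNQ1. Medium: assay buffer for compound exposure, DMSO matched across wells. Timing: 37 °C overnight plating, 90-min dark dye load, 20-min compound pretreatment. Signal: kinetic FluxOR fluorescence, 10 s baseline plus 110 s post-stimulus.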
KCNK3 inh = human KCNK3 channel inhibition, primary screen | AID 602410 | CHO-KCNK3 thallium flux, FluxOR fluorescence; hits give low values | B-score at 10 µM | 340,000 tested, 0.84% active;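 active means B-score under library mean minus 4 SD, starting fluorescence ratio at most library mean plus 5 SD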;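 further: more negative B-score means stronger inhibition of thallium flux through KCNK3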
Target sequence (O14649 whole entry, looked up): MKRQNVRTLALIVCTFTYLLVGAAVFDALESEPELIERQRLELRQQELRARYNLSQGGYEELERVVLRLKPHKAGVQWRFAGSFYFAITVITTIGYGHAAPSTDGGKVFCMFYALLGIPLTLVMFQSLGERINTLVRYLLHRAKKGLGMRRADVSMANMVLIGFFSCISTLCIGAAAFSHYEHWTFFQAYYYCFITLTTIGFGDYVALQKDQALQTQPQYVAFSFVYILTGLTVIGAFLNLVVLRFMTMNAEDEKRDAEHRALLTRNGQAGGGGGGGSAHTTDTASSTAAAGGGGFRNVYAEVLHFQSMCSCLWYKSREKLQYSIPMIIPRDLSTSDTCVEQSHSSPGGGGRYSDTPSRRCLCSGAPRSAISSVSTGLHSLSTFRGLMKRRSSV
KCNQ1 block = blocks the human KCNQ1 potassium channel; P51787; CHO-K1 KCNQ1, FluxOR thallium flux fluorescence; hits give high values; B-score at 10 µM; 310,000 tested, 1.3% active; AID 2642;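 active means compounds whose thallium flux B-score, printed positive for inhibition, exceeds three library SD while starting fluorescence stays within three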;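 further: channel opened by potassium depolarization with thallium stimulus after 20 min compound exposure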
KCC2 secondary = KCC2 (human) modulation, secondary assay | shares compounds with Cl transport mod | HEK293-KCC2, thallium flux, FluoZin2 fluorescence; hits give high values | normalised thallium flux (F/F0 slope) at 10 µM | 3,700 tested, 15% active | AID 1713;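 active means thallium flux slope above the same plate's solvent-only control mean plus 3 SD; inconclusive means the two replicate wells disagree; inactive means no significant difference from solvent-only control wells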
KCC2 bumet counter = bumetanide-insensitive thallium flux in KCC2 cells with ouabain, counter-screen; shares compounds with Cl transport mod; HEK293-KCC2 + bumetanide/ouabain, thallium flux FluoZin2; hits give high values; normalized thallium flux at 10 µM; 3,700 tested, 49% active; AID 1714;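 active means thallium entry rate above the same plate's blocked-transporter control wells by more than 3 SD; inconclusive means the two repeat wells disagree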;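 further: raw slope of fluorescence over initial fluorescence between 10 and 20 s after thallium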
KCC2 secondary2 = KCC2 (human) modulation, second secondary assay; shares compounds with Cl transport mod; HEK293-KCC2, thallium flux FluoZin2 fluorescence; actives lie on both sides; F/F0 rise rate, 10–20 s post-thallium; normalized thallium flux at 10 µM; 3,700 tested, 23% active; AID 1715;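 active means thallium flux slope more than 3 SD above or below the plate's solvent-only control mean, mostly below; inconclusive means the two repeat wells disagreed; inactive means no significant shift from solvent-only controls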;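 further: raw slope with 0.1% DMSO as baseline and bumetanide as block control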
HEK counter1 = parental HEK flux effect, counter-screen. shares compounds with Cl transport mod. HEK293 parental cells, thallium flux FluoZin2, ouabain; baseline-ratio fluorescence slope, 10–20 s after thallium. thallium flux rate (normalised fluorescence) at 10 µM. 3,700 tested, 46% active;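 active means thallium flux rate significantly above the same plate's solvent-only control wells, beyond their mean plus 3 SD; inconclusive means the two replicate wells gave conflicting results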
KCC2 ouabain = modulates human KCC2 on retest with ouabain; shares compounds with Cl transport mod; HEK293-KCC2, thallium flux FluoZin2 fluorescence; bidirectional: low = inhibitor, high = activator; raw Tl+ flux slope (below DMSO = inhibition, above = activation) at 10 µM; 3,700 tested, 48% active; AID 1717;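 active means thallium flux slope beyond 3 SD from same-plate DMSO control mean in most replicates, usually higher, sometimes lower; inconclusive means repeat tests gave conflicting results; inactive means no significant difference from controls in most replicates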;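 further: slope of initial-normalized fluorescence between seconds 10 and 20 after thallium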
HEK counter2 = parental HEK flux effect, counter-screen 2 | shares compounds with Cl transport mod | HEK293 parental, thallium flux FluoZin-2 fluorescence slope | thallium flux slope at 10 µM | 3,700 tested, 33% active;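 active means thallium flux slope above the same plate's solvent-control mean plus 3 SD in both duplicate wells; inconclusive means duplicate wells that disagreed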;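 further: run without ouabain in cells lacking the KCC2 cotransporter; slope of fluorescence scaled to its starting value between 10 and 20 s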
* = called active by the depositor; i = inactive; u = inconclusive; x = no result given. Only some compounds are listed: those with a hit (about 4.1% of all), similar ones and a draw of the others.

SMILES	hERG rescue	Cl transport mod	KCNK9 inh	KCNQ1 act	KCNK3 inh	KCNQ1 block	KCC2 secondary	KCC2 bumet counter	KCC2 secondary2	HEK counter1	KCC2 ouabain	HEK counter2
Cc1cc(CC(C)C)n(-c2nc3ccccc3c(=O)n2OCc2ccccc2)n1	-11	5.1*	i	i	i	i	0.0086	0.023*	0.03	0.011*	0.052*	0.012*
Cc1ccc(NC(=O)CCC(=O)c2ccc(F)cc2)cc1Cl	-10	-1.5	i	i	i	i	x	x	x	x	x	x
Cc1cccc(-n2c(SCC(=O)c3c(N)n(C4CC4)c(=O)[nH]c3=O)nnc2N2CCOCC2)c1	x	x	x	x	i	x	x	x	x	x	x	x
COC(=O)C1CCN(Cc2cn(-c3ccccc3)nc2-c2ccc3c(c2)OCO3)CC1	-9	-5.8*	i	i	i	i	0.0099	0.0058	0.033	0.008	0.022	0.01
Cc1ccc(S(=O)(=O)N2CCCC2C(=O)Nc2nc3c(s2)CCCC3)cc1 (stereo not given)	-10	-3.2*	i	i	i	i	0.0078	0.0053	0.035	0.0068	0.016*	0.011
COc1cc2nc(Nc3ccc(F)cc3)nc(N)c2cc1OC	-5	x	i	i	i	i	x	x	x	x	x	x
COC(=O)c1sccc1NC(=O)CC1C(=O)NCCN1C(=O)c1ccc(C)c(C)c1 (stereo not given)	-5	0.14	i	i	i	i	x	x	x	x	x	x
O=C(O)c1ccccc1-c1ccccc1C(=O)Nc1cccc(-c2nc3ccccc3o2)c1	-26	-5.8*	i	i	i	i	0.0064	0.0057*	0.026*	u	0.013*	u
Cc1cccc(-n2c(-c3csc4ccccc34)n[nH]c2=S)c1	-6	17*	i	i	i	i	0.013*	0.069*	0.034	0.026*	0.055*	u
c1ccc2c(c1)OCC(c1nnc3sc(-c4ccc5c(c4)OCO5)nn13)O2 (stereo not given)	-9	x	i	i	i	i	x	x	x	x	x	x
CC(=O)Nc1sc(C)c(C)c1C(=O)OCC(=O)Nc1ccccc1	x	x	x	x	i	x	x	x	x	x	x	x
Cc1nn(CC(=O)O)c2ccccc12	-8	6.6*	i	i	i	i	0.0093	0.0064	0.029	0.0076	0.056	0.0095
COc1ccc(Cl)cc1C(=O)CSc1nc(N)cc(N)n1	-14	-8.7*	i	i	i	i	0.0075	0.0057	0.029	0.0064	0.027	0.01
O=C(Cc1ccc(NC(=O)C2CCCN(C(=O)c3ccccc3)C2)cc1)Nc1ccc(C(=O)N2CCOCC2)cc1 (stereo not given)	x	x	x	x	i	x	x	x	x	x	x	x
CC(=O)c1cccc(NC(=O)Cn2cnc(S(=O)(=O)N3CCOCC3)c2)c1	-5	x	i	i	i	i	x	x	x	x	x	x
CS(=O)(=O)c1cccc(C(=O)Nc2cccc(S(=O)(=O)N3CCCC3)c2)c1	x	x	x	x	i	x	x	x	x	x	x	x
CCOc1cc(C)nc(N2CCC(C(=O)NC3CC3)CC2)n1	x	x	x	x	i	x	x	x	x	x	x	x
Cc1cccc(N=C2NN=C(c3ccccc3F)CS2)c1C	-6	11*	i	i	i	i	0.011	0.013*	0.037	0.018*	0.026*	u
CCN(CC)c1ccc(C(=O)Nc2cccc(F)c2)cc1	-12	-3.3*	i	i	i	i	0.018	0.0038	0.027	u	0.014	0.0094
CCC1(c2ccc(F)cc2)NC(=O)N(CC(=O)NC2CCCCCC2)C1=O (stereo not given)	x	x	x	x	i	x	x	x	x	x	x	x
CC(C)/C=C1\CC/C(=C\c2cccnc2)C1=O	-10	-4.1*	i	i	i	i	0.009	0.0054	0.033	0.004	0.018	0.011
O=C(Cc1ccc([N+](=O)[O-])cc1)Oc1ccccc1	x	x	x	x	i	x	x	x	x	x	x	x
O=C(CSC(=O)c1ccccc1)Nc1ccccc1F	x	x	x	x	i	x	x	x	x	x	x	x
Cc1ccc(NC(=O)Nc2ccc3c(c2)CCC3)cc1	-11	x	i	i	i	i	x	x	x	x	x	x
Cc1ccc(S(=O)(=O)N2C(=O)CCC2C(=O)O/N=C(\N)c2ccc([N+](=O)[O-])cc2)cc1 (stereo not given)	-11	x	i	i	i	i	x	x	x	x	x	x
SMILES	hERG rescue	Cl transport mod	KCNK9 inh	KCNQ1 act	KCNK3 inh	KCNQ1 block	KCC2 secondary	KCC2 bumet counter	KCC2 secondary2	HEK counter1	KCC2 ouabain	HEK counter2
CC(=O)C1=C(C)Nc2ncnn2C1c1cccc(OCc2ccccc2)c1 (stereo not given)	-5	-3.4*	i	i	i	i	0.0079	0.006	0.032	0.0067	0.018*	0.01
NC(=O)SCC(=O)Nc1ccc(Cl)c(Cl)c1	x	x	x	x	i	x	0.0073	0.013*	0.026*	0.01*	0.019	u
CCC1(c2ccccc2)NC(=S)N(c2ccc(C)c(C)c2)N1 (stereo not given)	47*	42*	i	91*	i	i	0.042*	0.11*	0.038	0.055*	0.059*	0.017*
CSc1nc(N)n2nc(-c3ccc(Cl)cc3)cc2n1	-5	-0.21	i	i	i	i	x	x	x	x	x	x
C=CCNC(=S)N/N=C/c1ccc(C)cc1C	-11	5.2*	i	i	i	i	0.012	0.041*	0.035	0.018*	u	u
CC(C)C(=O)N/N=C/c1ccc(OCc2ccccc2)cc1	-4	-4.7*	i	i	i	i	0.0072	0.0051	0.03	0.0073	u	0.01
